What all share (type): cell-based
The target in assay [1] is T1, Sodium channel protein type 9 subunit alpha (Homo sapiens, UniProt Q15858). The assay is described as follows: Inhibition of human Nav1.7 expressed in HEK293 cells assessed as inward peak current by ion-works quattro patch clamp electrophysiology method. Background: In patch-clamp work, channel activity is measured electrically.
Assay [2] deals with T1, Sodium channel protein type 9 subunit alpha. Description: Inhibition of human Nav1.7 expressed in HEK293 cells by whole cell patch clamp electrophysiology method.
Assay [3] deals with T2, Sodium channel protein type 5 subunit alpha (Homo sapiens, UniProt Q14524). The assay is described as follows: Inhibition of human Nav1.5 expressed in HEK293 cells assessed as inward peak current by ion-works quattro patch clamp electrophysiology method. The gist of the method:
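Stable HEK293 line expressing human NaV1.5, recorded by population patch clamp on the IonWorks Quattro.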

The target of assay [4] is T2, Sodium channel protein type 5 subunit alpha. The assay is described as follows: Inhibition of human Nav1.5 expressed in HEK293 cells by whole cell patch clamp electrophysiology method. The gist of the method:
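Stable HEK293 line expressing human NaV1.5, recorded on the PatchXpress 7000A. Percent inhibition versus concentration was pooled from at least 10 cells, with two to three points per concentration. The pooled set was fitted with a four-parameter Hill equation to give a single IC50 curve.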

The results in this text go back to ChEMBL document CHEMBL3797186, “Single Residue Substitutions That Confer Voltage-Gated Sodium Ion Channel Subtype Selectivity in the NaV1.7 Inhibitory Peptide GpTx-1” (J Med Chem, 2016).

A word on the pIC50: it is −log10 of the IC50, conventionally taken in molar units.

pIC50: −log10 of the molar value. Positions of bridges follow the written chain, without caps; N, C: chain ends. Non-standard residues stand in square brackets, D forms with d. Residues, ends and D or L forms follow the SMILES beside them. 1Nal = N[C@@H](Cc1cccc2ccccc12)C(=O)O

T1 sequence (Q15858 whole entry): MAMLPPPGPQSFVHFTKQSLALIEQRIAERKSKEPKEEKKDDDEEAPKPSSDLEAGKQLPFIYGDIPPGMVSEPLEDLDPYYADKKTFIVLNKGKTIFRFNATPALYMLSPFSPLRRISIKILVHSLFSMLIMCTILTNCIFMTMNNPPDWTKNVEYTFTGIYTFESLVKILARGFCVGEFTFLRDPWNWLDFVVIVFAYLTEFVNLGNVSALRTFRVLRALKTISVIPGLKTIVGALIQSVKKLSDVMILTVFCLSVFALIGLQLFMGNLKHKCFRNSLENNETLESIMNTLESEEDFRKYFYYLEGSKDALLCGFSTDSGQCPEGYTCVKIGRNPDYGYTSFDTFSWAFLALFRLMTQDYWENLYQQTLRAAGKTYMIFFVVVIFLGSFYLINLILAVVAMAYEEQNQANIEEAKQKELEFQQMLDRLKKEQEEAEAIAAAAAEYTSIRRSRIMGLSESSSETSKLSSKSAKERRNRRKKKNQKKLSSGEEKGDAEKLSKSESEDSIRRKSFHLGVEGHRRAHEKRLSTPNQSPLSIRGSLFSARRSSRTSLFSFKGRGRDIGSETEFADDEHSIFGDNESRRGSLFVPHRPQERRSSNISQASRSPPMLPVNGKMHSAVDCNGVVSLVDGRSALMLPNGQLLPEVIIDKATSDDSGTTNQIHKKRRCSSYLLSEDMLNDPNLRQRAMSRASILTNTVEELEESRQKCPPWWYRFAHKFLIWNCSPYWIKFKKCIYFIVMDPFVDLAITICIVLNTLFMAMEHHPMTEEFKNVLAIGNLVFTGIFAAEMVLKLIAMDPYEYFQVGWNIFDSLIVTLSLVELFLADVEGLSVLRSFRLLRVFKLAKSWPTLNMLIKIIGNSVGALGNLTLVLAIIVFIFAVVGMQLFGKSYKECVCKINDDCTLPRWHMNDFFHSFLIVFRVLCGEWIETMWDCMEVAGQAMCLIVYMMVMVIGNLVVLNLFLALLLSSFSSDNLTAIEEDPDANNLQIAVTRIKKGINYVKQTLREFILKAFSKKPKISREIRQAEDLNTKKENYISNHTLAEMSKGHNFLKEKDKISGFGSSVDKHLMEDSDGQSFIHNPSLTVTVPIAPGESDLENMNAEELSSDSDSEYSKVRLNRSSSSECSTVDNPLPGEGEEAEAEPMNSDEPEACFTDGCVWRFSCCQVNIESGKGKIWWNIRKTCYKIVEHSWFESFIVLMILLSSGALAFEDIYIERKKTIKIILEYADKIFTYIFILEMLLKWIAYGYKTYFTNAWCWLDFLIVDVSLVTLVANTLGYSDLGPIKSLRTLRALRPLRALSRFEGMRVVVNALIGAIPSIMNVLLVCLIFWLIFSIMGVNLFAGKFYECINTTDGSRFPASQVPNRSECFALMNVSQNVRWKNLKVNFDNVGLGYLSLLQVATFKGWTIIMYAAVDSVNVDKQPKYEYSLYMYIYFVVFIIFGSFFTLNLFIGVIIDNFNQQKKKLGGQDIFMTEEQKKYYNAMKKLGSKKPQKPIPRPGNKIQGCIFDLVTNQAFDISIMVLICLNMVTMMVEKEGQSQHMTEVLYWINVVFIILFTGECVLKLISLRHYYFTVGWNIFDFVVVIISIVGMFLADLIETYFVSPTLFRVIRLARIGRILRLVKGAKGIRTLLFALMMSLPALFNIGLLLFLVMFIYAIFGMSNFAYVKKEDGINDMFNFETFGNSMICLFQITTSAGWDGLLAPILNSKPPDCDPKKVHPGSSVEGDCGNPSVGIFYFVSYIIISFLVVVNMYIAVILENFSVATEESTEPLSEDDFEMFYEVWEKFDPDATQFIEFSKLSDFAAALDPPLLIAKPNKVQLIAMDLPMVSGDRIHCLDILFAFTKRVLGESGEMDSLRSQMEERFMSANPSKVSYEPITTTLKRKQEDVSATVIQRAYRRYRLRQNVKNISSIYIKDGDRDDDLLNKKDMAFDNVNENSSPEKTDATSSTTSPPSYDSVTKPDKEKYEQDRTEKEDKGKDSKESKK
T2 sequence (Q14524 whole entry): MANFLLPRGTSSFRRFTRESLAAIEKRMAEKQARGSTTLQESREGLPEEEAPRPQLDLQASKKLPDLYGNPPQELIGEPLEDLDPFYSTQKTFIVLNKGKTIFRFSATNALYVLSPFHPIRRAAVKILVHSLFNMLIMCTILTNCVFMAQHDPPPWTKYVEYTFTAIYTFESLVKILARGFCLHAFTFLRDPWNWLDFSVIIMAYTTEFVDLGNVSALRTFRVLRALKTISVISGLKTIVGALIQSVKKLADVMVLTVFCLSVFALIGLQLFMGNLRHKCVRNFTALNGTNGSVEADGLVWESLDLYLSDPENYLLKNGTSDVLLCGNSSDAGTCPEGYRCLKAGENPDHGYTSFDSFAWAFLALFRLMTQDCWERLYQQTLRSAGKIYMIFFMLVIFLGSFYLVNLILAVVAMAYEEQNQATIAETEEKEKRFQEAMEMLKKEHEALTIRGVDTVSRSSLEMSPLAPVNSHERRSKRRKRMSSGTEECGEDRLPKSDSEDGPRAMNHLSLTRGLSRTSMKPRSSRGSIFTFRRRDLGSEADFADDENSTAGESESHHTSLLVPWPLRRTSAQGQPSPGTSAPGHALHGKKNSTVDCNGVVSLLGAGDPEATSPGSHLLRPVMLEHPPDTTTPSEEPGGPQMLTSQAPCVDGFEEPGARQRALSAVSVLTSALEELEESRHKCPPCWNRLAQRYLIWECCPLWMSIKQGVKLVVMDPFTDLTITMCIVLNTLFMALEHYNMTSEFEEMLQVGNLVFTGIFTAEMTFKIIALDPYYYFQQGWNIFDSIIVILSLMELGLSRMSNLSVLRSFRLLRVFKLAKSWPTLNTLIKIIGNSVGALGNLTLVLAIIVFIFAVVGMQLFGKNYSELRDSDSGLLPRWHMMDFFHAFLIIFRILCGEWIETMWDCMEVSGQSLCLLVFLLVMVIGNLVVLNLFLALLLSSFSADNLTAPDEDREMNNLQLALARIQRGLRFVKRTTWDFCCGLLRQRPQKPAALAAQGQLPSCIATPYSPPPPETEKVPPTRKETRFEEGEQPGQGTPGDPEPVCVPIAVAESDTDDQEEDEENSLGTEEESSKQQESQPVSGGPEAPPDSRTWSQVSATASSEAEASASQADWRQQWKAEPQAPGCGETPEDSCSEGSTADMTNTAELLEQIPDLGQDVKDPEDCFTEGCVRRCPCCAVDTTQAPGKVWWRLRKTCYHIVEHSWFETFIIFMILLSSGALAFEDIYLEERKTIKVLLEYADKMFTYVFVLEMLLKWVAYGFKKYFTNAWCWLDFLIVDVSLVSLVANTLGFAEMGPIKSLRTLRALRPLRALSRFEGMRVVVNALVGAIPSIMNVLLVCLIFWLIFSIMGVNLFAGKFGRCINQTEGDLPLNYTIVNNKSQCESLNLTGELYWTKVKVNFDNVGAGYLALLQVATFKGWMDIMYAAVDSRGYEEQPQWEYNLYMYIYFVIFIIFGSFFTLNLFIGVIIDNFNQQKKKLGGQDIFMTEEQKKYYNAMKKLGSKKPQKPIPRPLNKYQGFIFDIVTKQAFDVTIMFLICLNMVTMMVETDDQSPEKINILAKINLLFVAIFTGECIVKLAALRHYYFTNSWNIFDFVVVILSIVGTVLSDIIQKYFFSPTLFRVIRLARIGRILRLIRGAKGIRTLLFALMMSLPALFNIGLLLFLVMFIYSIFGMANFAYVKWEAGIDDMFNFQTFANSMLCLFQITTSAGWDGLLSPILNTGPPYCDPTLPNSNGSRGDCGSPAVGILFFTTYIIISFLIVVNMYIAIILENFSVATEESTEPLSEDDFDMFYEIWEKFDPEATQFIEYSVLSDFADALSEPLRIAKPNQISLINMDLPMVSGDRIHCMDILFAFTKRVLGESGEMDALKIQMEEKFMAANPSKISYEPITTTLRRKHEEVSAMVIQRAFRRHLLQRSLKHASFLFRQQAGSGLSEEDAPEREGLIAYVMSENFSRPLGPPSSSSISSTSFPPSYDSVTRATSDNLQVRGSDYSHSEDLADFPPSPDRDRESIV

As to `CSCC[C@@H]1NC(=O)[C@H](Cc2ccccc2)NC(=O)CNC(=O)[C@H](CC(C)C)NC(=O)[C@@H](NC(=O)[C@@H](N)CC(=O)O)CSSC[C@@H]2NC(=O)[C@@H]3CSSC[C@@H](C(=O)N[C@@H](CCCCN)C(=O)N[C@@H](Cc4ccc(O)cc4)C(=O)N[C@H](C(=O)N[C@@H](Cc4ccccc4)C(N)=O)C(C)C)NC(=O)[C@H](Cc4c[nH]c5ccccc45)NC(=O)[C@H](CCCCN)NC(=O)[C@H](Cc4c[nH]cn4)NC(=O)[C@H]([C@@H](C)O)NC(=O)[C@H](CCCNC(=N)N)NC(=O)[C@H](CO)NC(=O)[C@H](CSSC[C@H](NC(=O)[C@H](CCCCN)NC(=O)[C@H](CCCNC(=N)N)NC1=O)C(=O)N[C@@H](Cc1cccc4ccccc14)C(=O)N1CCC[C@H]1C(=O)N[C@@H](CC(=O)O)C(=O)N[C@@H](CC(N)=O)C(=O)N[C@@H](CC(=O)O)C(=O)N[C@@H](CCCCN)C(=O)N3)NC(=O)[C@H](C(C)C)NC(=O)[C@H](CC(C)C)NC(=O)[C@H](CC(N)=O)NC(=O)[C@@H]1CCCN1C(=O)[C@H](CCCNC(=N)N)NC2=O`, the pIC50 in assay [1] is 6.80; in assay [2], 8.22; in assay [3] it was less than 5.30.
For `CC[C@H](C)[C@@H]1NC(=O)[C@@H]2CSSC[C@@H]3NC(=O)[C@H](C(C)C)NC(=O)[C@H](CC(C)C)NC(=O)[C@H](CC(N)=O)NC(=O)[C@@H]4CCCN4C(=O)[C@H](CCCNC(=N)N)NC(=O)[C@H](CSSC[C@H](NC(=O)[C@@H](N)CC(=O)O)C(=O)N[C@@H](CC(C)C)C(=O)NCC(=O)N[C@@H](Cc4ccccc4)C(=O)N[C@@H](CCSC)C(=O)N[C@@H](CCCNC(=N)N)C(=O)N[C@@H](CCCCN)C(=O)N2)NC(=O)[C@H](CSSC[C@@H](C(=O)N[C@@H](CCCCN)C(=O)N[C@@H](Cc2ccc(O)cc2)C(=O)N[C@H](C(=O)N[C@@H](Cc2ccccc2)C(N)=O)C(C)C)NC(=O)[C@H](Cc2c[nH]c4ccccc24)NC(=O)[C@H](CC(=O)O)NC(=O)[C@H](Cc2cnc[nH]2)NC(=O)[C@H]([C@@H](C)O)NC(=O)[C@H](CCCNC(=N)N)NC(=O)[C@H](CO)NC3=O)NC(=O)[C@H](CCCCN)NC(=O)[C@H](CC(=O)O)NC(=O)[C@H](CC(N)=O)NC(=O)[C@H](CC(=O)O)NC(=O)[C@@H]2CCCN2C1=O` (H-DCLGFMRKCIPDNDKCCRPNLVCSRTHDWCKYVF-NH2; disulfide 2-17, 9-23, 16-30), the results for the pIC50 in assay [2] and in assay [4] were 7.80 and less than 5.00, respectively.
For `CC[C@H](C)[C@@H]1NC(=O)[C@@H]2CSSC[C@@H]3NC(=O)[C@H](C(C)C)NC(=O)[C@H](CC(C)C)NC(=O)[C@H](CC(N)=O)NC(=O)[C@@H]4CCCN4C(=O)[C@H](CCCNC(=N)N)NC(=O)[C@H](CSSC[C@H](N)C(=O)N[C@@H](CC(C)C)C(=O)NCC(=O)N[C@@H](Cc4ccccc4)C(=O)N[C@@H](CCSC)C(=O)N[C@@H](CCCNC(=N)N)C(=O)N[C@@H](CCCCN)C(=O)N2)NC(=O)[C@H](CSSC[C@@H](C(=O)N[C@@H](CCCCN)C(=O)N[C@@H](Cc2ccc(O)cc2)C(=O)N[C@H](C(=O)N[C@@H](Cc2ccccc2)C(N)=O)C(C)C)NC(=O)[C@H](Cc2c[nH]c4ccccc24)NC(=O)[C@H](CCCCN)NC(=O)[C@H](Cc2cnc[nH]2)NC(=O)[C@H]([C@@H](C)O)NC(=O)[C@H](CCCNC(=N)N)NC(=O)[C@H](CO)NC3=O)NC(=O)[C@H](CCCCN)NC(=O)[C@H](CC(=O)O)NC(=O)[C@H](CC(N)=O)NC(=O)[C@H](CC(=O)O)NC(=O)[C@@H]2CCCN2C1=O` (H-CLGFMRKCIPDNDKCCRPNLVCSRTHKWCKYVF-NH2; disulfide 1-16, 8-22, 15-29), the pIC50 was 8.10 in assay [2] and less than 5.30 in assay [3].
Regarding `CC[C@H](C)[C@@H]1NC(=O)[C@@H]2CSSC[C@@H]3NC(=O)[C@H](C(C)C)NC(=O)[C@H](CC(C)C)NC(=O)[C@H](CC(N)=O)NC(=O)[C@@H]4CCCN4C(=O)[C@H](CCCNC(=N)N)NC(=O)[C@H](CSSC[C@H](NC(=O)[C@@H](N)CC(=O)O)C(=O)N[C@@H](CC(C)C)C(=O)N[C@@H](C)C(=O)N[C@@H](Cc4ccccc4)C(=O)N[C@@H](CCSC)C(=O)N[C@@H](CCCNC(=N)N)C(=O)N[C@@H](CCCCN)C(=O)N2)NC(=O)[C@H](CSSC[C@@H](C(=O)N[C@@H](CCCCN)C(=O)N[C@@H](Cc2ccc(O)cc2)C(=O)N[C@H](C(=O)N[C@@H](Cc2ccccc2)C(N)=O)C(C)C)NC(=O)[C@H](Cc2c[nH]c4ccccc24)NC(=O)[C@H](CCCCN)NC(=O)[C@H](Cc2cnc[nH]2)NC(=O)[C@H]([C@@H](C)O)NC(=O)[C@H](CCCNC(=N)N)NC(=O)[C@H](CO)NC3=O)NC(=O)[C@H](CCCCN)NC(=O)[C@H](CC(=O)O)NC(=O)[C@H](CC(N)=O)NC(=O)[C@H](CC(=O)O)NC(=O)[C@@H]2CCCN2C1=O` (H-DCLAFMRKCIPDNDKCCRPNLVCSRTHKWCKYVF-NH2; disulfide 2-17, 9-23, 16-30), the values for the pIC50 in assay [2] and in assay [4] were 7.57 and less than 5.00, respectively.
Regarding `CC[C@H](C)[C@@H]1NC(=O)[C@@H]2CSSC[C@@H]3NC(=O)[C@H](C(C)C)NC(=O)[C@H](CC(C)C)NC(=O)[C@H](CC(N)=O)NC(=O)[C@@H]4CCCN4C(=O)[C@H](CCCNC(=N)N)NC(=O)[C@H](CSSC[C@H](NC(=O)[C@@H](N)CC(=O)O)C(=O)N[C@@H](CC(C)C)C(=O)NCC(=O)N[C@@H](Cc4ccccc4)C(=O)N[C@@H](CCSC)C(=O)N[C@@H](CCCNC(=N)N)C(=O)N[C@@H](CCCCN)C(=O)N2)NC(=O)[C@H](CSSC[C@@H](C(=O)N[C@@H](CCCCN)C(=O)N[C@@H](Cc2c[nH]c4ccccc24)C(=O)N[C@H](C(=O)N[C@@H](Cc2ccccc2)C(N)=O)C(C)C)NC(=O)[C@H](Cc2c[nH]c4ccccc24)NC(=O)[C@H](CCCCN)NC(=O)[C@H](Cc2c[nH]cn2)NC(=O)[C@H]([C@@H](C)O)NC(=O)[C@H](CCCNC(=N)N)NC(=O)[C@H](CO)NC3=O)NC(=O)[C@H](CCCCN)NC(=O)[C@H](CC(=O)O)NC(=O)[C@H](CC(N)=O)NC(=O)[C@H](CC(=O)O)NC(=O)[C@@H]2CCCN2C1=O` (H-DCLGFMRKCIPDNDKCCRPNLVCSRTHKWCKWVF-NH2; disulfide 2-17, 9-23, 16-30), the pIC50 in assay [2] is 7.92; in assay [3] it was less than 5.30.
For `CC[C@H](C)[C@@H]1NC(=O)[C@@H]2CSSC[C@@H]3NC(=O)[C@H](C(C)C)NC(=O)[C@H](CC(C)C)NC(=O)[C@H](CC(N)=O)NC(=O)[C@@H]4CCCN4C(=O)[C@H](CCCNC(=N)N)NC(=O)[C@H](CSSC[C@H](NC(=O)[C@@H](N)CC(=O)O)C(=O)N[C@@H](CC(C)C)C(=O)NCC(=O)N[C@@H](Cc4ccccc4)C(=O)N[C@@H](CCSC)C(=O)N[C@@H](CCCNC(=N)N)C(=O)N[C@@H](CCCCN)C(=O)N2)NC(=O)[C@H](CSSC[C@@H](C(=O)N[C@@H](CCCCN)C(=O)N[C@@H](Cc2cccc4ccccc24)C(=O)N[C@H](C(=O)N[C@@H](Cc2ccccc2)C(N)=O)C(C)C)NC(=O)[C@H](Cc2c[nH]c4ccccc24)NC(=O)[C@H](CCCCN)NC(=O)[C@H](Cc2cnc[nH]2)NC(=O)[C@H]([C@@H](C)O)NC(=O)[C@H](CCCNC(=N)N)NC(=O)[C@H](CO)NC3=O)NC(=O)[C@H](CCCCN)NC(=O)[C@H](CC(=O)O)NC(=O)[C@H](CC(N)=O)NC(=O)[C@H](CC(=O)O)NC(=O)[C@@H]2CCCN2C1=O` (H-DCLGFMRKCIPDNDKCCRPNLVCSRTHKWCK[1Nal]VF-NH2; disulfide 2-17, 9-23, 16-30), the pIC50 in assay [1] is 8.05; in assay [3] it was 5.46; in assay [4] it was 6.00.
